In one data set the test system is HepaRG cells. The experiment in a line: Cell viability assay. Format: cell-based, human. In a few lines:
(§1)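 HepaRG, MDCK (canine kidney) or LLC-PK1 (pig kidney) cells were grown at 37°C, 5% CO2 in RPMI 1640 with 10% FBS, 1% glutamine and 1% penicillin–streptomycin. Cells were exposed for 24 h at 37°C to serial dilutions of sulfobetaine surfactant in medium (final-volume concentrations). MTT (0.5%) was added for 4 h, formazan was dissolved in DMSO 16 h in the dark, and A590 was read against medium-only controls. Triplicate.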

A further data set relates to MDCK cells. The experiment in a line: Cell viability assay. Format: cell-based, canine. To be noted: read-out: Cell viability IC50, MTT, mean of triplicate. In short, it runs like this: as §1
Data set [1] in a line: Dispersion stability of surfactant-stabilized GNRs at high ionic strength. To be noted: 1 M NaCl. Format: physicochemical. In a few lines: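 Citrate-stabilized gold nanorods were centrifuged and redispersed twice in 0.1 M NaCl containing millimolar zwitterionic sulfobetaine surfactant. Ionic strength was then raised with brine to 0.5 or 1.0 M. Dispersion stability was followed as retention of optical density, measured by absorbance spectrophotometry, after one day and one week.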

The subject of another data set is SKOV-3 cells. Briefly: Cell viability assay. Format: cell-based. To be noted: Homo sapiens, SK-OV-3, 24 h, read-out: Cell viability IC50. In short, it runs like this: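 SKOV-3 cells in folate-free RPMI 1640 (10% FBS, 1% penicillin–streptomycin) were seeded at 5,000 cells/100 μL and preincubated 24 h at 37°C, 5% CO2. Serial dilutions in medium (final-volume concentrations) were added for 24 h at 37°C. MTT (0.5%) was then added for 4 h, followed by DMSO solubilization 16 h at 25°C in the dark. A590 was normalized to medium-only cells. Triplicate.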

A further data set deals with LLC-PK1 cells. Briefly: Cell viability assay. Format: cell-based, pig. To be noted: read-out: Cell viability IC50; LLC-PK1, MTT, mean of triplicate. In short, it runs like this: as §1
[2] abbreviates: read-out: Cell viability IC50, MTT, mean of triplicate.

SMILES strings stand for the structures. Where two headings read alike, the source gives them in different places.

For orientation: IC50 means the point on the concentration scale where inhibition reaches its midpoint.

Turning to `CCCCCCCCCCCCCC(=O)NCCC[N+](C)(C)CCCS(=O)(=O)[O-]` [ASB-14], the IC50 in the data set on HepaRG cells (setting [2]) turned out to be 105 µM; in the data set with MDCK cells it was 120 µM. Also, the “retention of optical density of stabilized GNRs” value (from here on “retention”) is “over 90%” in data set [1] (after one day) and 80% in data set [1] (after one week).

On to `CCCCCCCCCCCCCCCC(=O)NCCC[N+](C)(C)CCCS(=O)(=O)[O-]` [ASB-16], for which the IC50 in the data set with HepaRG cells (setting [2]) worked out at 58 µM; in the data set with MDCK cells it was 81 µM. Further, the “retention” value in data set [1] (after one day) was “over 90%”; in data set [1] (after one week), 80%.

Take `CCCCCCCCCCCCCCCCCC[N+](C)(C)CCCS(=O)(=O)[O-]` [C18-SB, 3-(N,N-dimethyloctadecylammonio)sulfopropyl betaine]: the IC50 was found to be 52 µM in the data set with HepaRG cells (setting [2]) and 56 µM with MDCK cells. The “retention” value in data set [1] (after one day) was “over 90%”; in data set [1] (after one week), 80%.

Regarding `CCCCCCCCCCCCCCCC[N+](C)(C)C` [CTAB, cetyltrimethylammonium bromide], the IC50 is 8 µM in the data set on SKOV-3 cells and 8 µM in the data set on HepaRG cells (Homo sapiens, read-out: Cell viability IC50).

With `CCCCCCCC/C=C\CCCCCCCC[N+](C)(C)CCCS(=O)(=O)[O-]` [OSB, oleylsulfobetaine], the figures for the IC50 in the data set on LLC-PK1 cells, in the data set on HepaRG cells (setting [2]) and in the data set on MDCK cells were 62 µM, 32 µM and 42 µM, respectively. For the same compound, the entries for the “retention” value in data set [1] (after one day) and in data set [1] (after one week) were “over 90%” and 80%, respectively.

Values taken from article PMC6740333 (Bioconjugate chemistry, 2018).
